For data set [1], the system named is MC65. Put plainly: Effect on C99 expression in tetracycline-removed human MC65 cells at 0.3 to 1 uM after 30 hrs by Western blot analysis. It is filed as functional, cell-based. Background: A western blot detects proteins with antibodies after separation by electrophoresis.
For data set [2], the system named is MC65. Put plainly: Neuroprotective activity in tetracycline-removed human MC65 cells assessed as protection against amyloid beta aggregate-induced cytotoxicity at 0.3 uM after 72 hrs by MTT assay. It counts as functional, cell-based. The gist of the method: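 Single-concentration screen: MC65 cells given 0.3 μM compound under +TC or −TC conditions for 72 h, viability read by MTT. Reported as mean percentage viability (n = 3) relative to parallel +TC cultures at 100%; error bars SEM.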
In general terms: Tetrazolium assays rely on reduction of a dye to a coloured formazan, in cell work by metabolically active cells.

The nature of data set [3]: Neuroprotective activity in tetracycline-removed human MC65 cells assessed as protection against amyloid beta aggregate-induced cytotoxicity after 72 hrs by MTT assay. To be noted: MC65, 72 h. It counts as functional, cell-based. In short, it runs like this:
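MC65 cells kept in +TC or −TC medium with compound across a concentration series for 72 h; viability by MTT. Mean percentage viability (n = 3), parallel +TC cultures as 100%, SEM error bars; EC50 taken from dose–response.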

Data set [4] relates to MC65. Put plainly: Inhibition of amyloid beta oligomer production in tetracycline-removed human MC65 cells after 30 hrs by Western blot analysis. It is filed as functional, cell-based. The gist of the method: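 Compounds added immediately after tetracycline removal, MC65 cells cultured 30 h. Lysates Western blotted with 6E10 antibody; three oligomer bands quantified by densitometry, normalized to α-tubulin, and expressed relative to −TC control set at 100%. Image from one of two independent experiments.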

In data set [5] the test system is MC65. Put plainly: Antioxidant activity in tetracycline-removed human MC65 cells assessed as suppression of oxidative stress at 0.1 to 3 uM after 48 hrs by DCFH-DA assay. It is filed as functional, cell-based. The gist of the method: (§1)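 MC65 human neuroblastoma cells dosed under +TC or −TC (TC withdrawn) for 48 h, then loaded with 25 μM DCFH-DA. Cellular fluorescence measured by flow cytometry. Expressed as mean percentage of fluorescence intensity (n = 3), parallel +TC cultures set at 100%; error bars SEM.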

The nature of data set [6]: Binding affinity to Zn2+ assessed as formation of metal complexes at 50 uM after 10 mins by UV-vis spectrum analysis. It is filed as physicochemical. In short, it runs like this:
(§2)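 50 μM compound incubated with 60 μM CuSO4, FeCl2 or ZnCl2 at room temperature for 10 min. UV−vis spectrum recorded from 300 to 550 nm; complexation judged from spectral change versus metal-free spectrum.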

The nature of data set [7]: Binding affinity to Fe2+ assessed as formation of metal complexes at 50 uM after 10 mins by UV-vis spectrum analysis. It is filed as physicochemical. The gist of the method:
as §2

Data set [8] can be described thus: Binding affinity to Cu2+ assessed as formation of metal complexes at 50 uM after 10 mins by UV-vis spectrum analysis. It counts as physicochemical. In short, it runs like this:
as §2

Data set [9] has as its system MC65. Put plainly: Antioxidant activity in tetracycline-removed human MC65 cells assessed as suppression of oxidative stress after 48 hrs by DCFH-DA assay. It is filed as functional, cell-based. The gist of the method: as §1
Data set [10] can be described thus: Antioxidant activity in tetracycline-removed human MC65 cells assessed as suppression of oxidative stress at 0.1 uM after 48 hrs by DCFH-DA assay. It is filed as functional. In short, it runs like this:
as §1

Activity calls are given as the source filed them. No cut-off for these calls is given here.

The term EC50 denotes the concentration needed to bring the measured effect to its halfway point.

For the molecule `COc1cc(/C=C/C(=O)/C(Cc2cn(CCCCCCNC(=O)COCC(=O)NCCCCN[C@H]3CC[C@@]4(C)C(=CC[C@H]5[C@@H]6CC[C@H]([C@H](C)CCCC(C)C)[C@@]6(C)CC[C@@H]54)C3)nn2)=C(O)/C=C/c2ccc(O)c(OC)c2)ccc1O`, in the data set with MC65 [1], the outcome was inactive. Moreover, the outcome in the data set on MC65 [2] and in the data set with MC65 [5] was Active. For the same molecule, the EC50 in data set [3] turned out to be 300 nM. Further, the inhibition result in the data set on MC65 [4] was “Dose-dependent effect”.

`COc1cc(/C=C/C(=O)/C=C(O)/C=C/c2ccc(OCc3cn(CCNC(=O)COCC(=O)NCCCCN[C@H]4CC[C@@]5(C)C(=CC[C@H]6[C@@H]7CC[C@H]([C@H](C)CCCC(C)C)[C@@]7(C)CC[C@@H]65)C4)nn3)c(OC)c2)ccc1O`: the outcome with MC65 [2] was Active.

For the molecule `COc1cc(/C=C/C(=O)/C=C(O)/C=C/c2ccc(OCc3cn(CCCCNC(=O)COCC(=O)NCCCCN[C@H]4CC[C@@]5(C)C(=CC[C@H]6[C@@H]7CC[C@H]([C@H](C)CCCC(C)C)[C@@]7(C)CC[C@@H]65)C4)nn3)c(OC)c2)ccc1O`, in the data set with MC65 [2], the outcome was Active.

Take `COc1cc(/C=C/C(=O)/C(Cc2cn(CCCCNC(=O)COCC(=O)NCCCCN[C@H]3CC[C@@]4(C)C(=CC[C@H]5[C@@H]6CC[C@H]([C@H](C)CCCC(C)C)[C@@]6(C)CC[C@@H]54)C3)nn2)=C(O)/C=C/c2ccc(O)c(OC)c2)ccc1O`: in the data set with MC65 [1], the outcome was inactive. Moreover, the outcome in the data set with MC65 [2] and in the data set with MC65 [5] was Active. Besides, in data set [3], the concentration giving a half-maximal response (EC50) was 160 nM. Further, in the data set with MC65 [4], the inhibition entry was “Dose-dependent effect”.

With `COc1cc(/C=C/C(=O)/C(Cc2cn(CCCCCCNC(=O)COCC(=O)NCCCCCCN[C@H]3CC[C@@]4(C)C(=CC[C@H]5[C@@H]6CC[C@H]([C@H](C)CCCC(C)C)[C@@]6(C)CC[C@@H]54)C3)nn2)=C(O)/C=C/c2ccc(O)c(OC)c2)ccc1O`, the result in the data set on MC65 [2] was Active.

Take `COc1cc(/C=C/C(=O)/C=C(O)/C=C/c2ccc(OCc3cn(CCCCCCNC(=O)COCC(=O)NCCCCN[C@H]4CC[C@@]5(C)C(=CC[C@H]6[C@@H]7CC[C@H]([C@H](C)CCCC(C)C)[C@@]7(C)CC[C@@H]65)C4)nn3)c(OC)c2)ccc1O`: the result in the data set with MC65 [2] was Active.

For `COc1cc(/C=C/C(=O)/C(Cc2cn(CCCC(=O)NCCCCN[C@H]3CC[C@@]4(C)C(=CC[C@H]5[C@@H]6CC[C@H]([C@H](C)CCCC(C)C)[C@@]6(C)CC[C@@H]54)C3)nn2)=C(O)/C=C/c2ccc(O)c(OC)c2)ccc1O`, the result in the data set with MC65 [2] was Active.

As to `COc1cc(/C=C/C(=O)/C(Cc2cn(CCCCCCNC(=O)CCNC(=O)CCNC(=O)CO[C@H]3CC[C@@]4(C)C(=CC[C@H]5[C@@H]6CC[C@H]([C@H](C)CCCC(C)C)[C@@]6(C)CC[C@@H]54)C3)nn2)=C(O)/C=C/c2ccc(O)c(OC)c2)ccc1O`, the results for the Activity entry in [6], in data set [7] and in data set [8] were “Not Active”, “Active” and “Active”, respectively. Moreover, the EC50 in [3] is 3000 nM.

As to `COc1cc(/C=C/C(=O)/C=C(O)/C=C/c2ccc(OCc3cn(CCCCCCNC(=O)COCC(=O)NCCCCCCN[C@H]4CC[C@@]5(C)C(=CC[C@H]6[C@@H]7CC[C@H]([C@H](C)CCCC(C)C)[C@@]7(C)CC[C@@H]65)C4)nn3)c(OC)c2)ccc1O`, the result with MC65 [2] was Active.

For the molecule `COc1cc(/C=C/C(=O)/C(Cc2cn(CCNC(=O)COCC(=O)NCCCCN[C@H]3CC[C@@]4(C)C(=CC[C@H]5[C@@H]6CC[C@H]([C@H](C)CCCC(C)C)[C@@]6(C)CC[C@@H]54)C3)nn2)=C(O)/C=C/c2ccc(O)c(OC)c2)ccc1O`, the Activity result is “Active” in [6]; “Active” in [7]; “Active” in data set [8]; “Dose-dependent effect” in the data set with MC65 [9]; 35% in [10]. Further, the outcome with MC65 [1] was inactive. Further, the outcome with MC65 [2] was Active. For the same molecule, the EC50 in [3] came to 83 nM. In addition, in the data set on MC65 [4], the inhibition result was “Dose-dependent effect”.

`COc1cc(/C=C/C(=O)/C=C(O)/C=C/c2ccc(OCc3cn(CCCC(=O)NCCCCN[C@H]4CC[C@@]5(C)C(=CC[C@H]6[C@@H]7CC[C@H]([C@H](C)CCCC(C)C)[C@@]7(C)CC[C@@H]65)C4)nn3)c(OC)c2)ccc1O`: in the data set on MC65 [2], the result was Active.

(Values after ChEMBL document CHEMBL2177087, “Bivalent ligands targeting multiple pathological factors involved in Alzheimer's disease” (ACS Med Chem Lett, 2012).)
